Laboratory results from ChEMBL document CHEMBL4673245, “Discovery of AZD9833, a Potent and Orally Bioavailable Selective Estrogen Receptor Degrader and Antagonist” (J Med Chem, 2020).
Activity calls are given as the source filed them. No cut-off for these calls is given here.

Legend:
[1] = test system: MCF7; experiment: Antitumor activity against human […] cells xenografted in CB17 SCID mouse assessed as tumor regression at 5 mg, po administered via gavage three times a week for 21 days; assay type: functional, organism-based; conditions: time 21.0 day
[2] = test system: Mus musculus; experiment: In vivo antagonist activity at ERalpha in human MCF7 cells xenografted CB17 SCID mouse assessed as decrease in PR expression level at 5 mg, po administered via gavage three times a week for 21 days measured 24 hrs post last dose by Western blot analysis; assay type: functional, organism-based; conditions: time 21.0 day
[3] = Intrinsic clearance in human hepatocytes assessed per million cells; assay type: ADME, cell-based, Hepatocyte; conditions: read-out: CLH
How it was run: (§1)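 Hepatocyte intrinsic clearance measured from DMSO stock in isolated hepatocytes diluted to 1x10⁶ cells/mL; rate expressed as µl/min/10⁶ cells.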

[4] = Intrinsic clearance in rat hepatocytes assessed per million cells; assay type: ADME, cell-based, Hepatocyte; conditions: read-out: CLH; how it was run: as §1
[5] = Fraction unbound in human plasma by equilibrium dialysis method; assay type: ADME, cell-free
How it was run: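 Fraction unbound measured from DMSO stock by equilibrium dialysis in 10% human plasma.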

[6] = Lipophilicity, log D of the compound in buffer and octanol at pH 7.4 by shake flask method; assay type: physicochemical
How it was run: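 logD at pH 7.4 by shake flask, buffer/octanol volume ratio 100:1.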

[7] = biological target: T1, Estrogen receptor (Homo sapiens) (UniProt P03372); experiment: Induction of ERalpha degradation in human MCF7 cells assessed as maximum degradation incubated for 18 to 24 hrs by Alexa fluor 488/Hoechst staining based immunofluorescence imaging analysis relative to fulvestrant; assay type: cell-based; conditions: time lower […], time upper […]
T1 sequence (whole entry): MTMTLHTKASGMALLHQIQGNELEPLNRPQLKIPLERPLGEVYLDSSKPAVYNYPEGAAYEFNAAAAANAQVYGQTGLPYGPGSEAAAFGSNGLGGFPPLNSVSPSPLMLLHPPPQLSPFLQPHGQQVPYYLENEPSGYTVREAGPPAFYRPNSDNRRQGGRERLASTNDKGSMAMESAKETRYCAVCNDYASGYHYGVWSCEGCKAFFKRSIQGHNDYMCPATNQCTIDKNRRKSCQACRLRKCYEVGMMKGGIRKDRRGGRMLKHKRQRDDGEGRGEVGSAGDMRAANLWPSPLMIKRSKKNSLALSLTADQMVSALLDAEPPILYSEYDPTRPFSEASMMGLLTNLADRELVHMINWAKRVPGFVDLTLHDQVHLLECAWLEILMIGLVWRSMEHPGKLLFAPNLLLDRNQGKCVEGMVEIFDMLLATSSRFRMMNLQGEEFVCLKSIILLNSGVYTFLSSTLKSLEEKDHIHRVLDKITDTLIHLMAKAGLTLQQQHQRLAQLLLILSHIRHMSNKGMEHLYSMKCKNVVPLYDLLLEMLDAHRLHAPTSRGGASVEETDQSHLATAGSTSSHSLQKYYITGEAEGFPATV

[8] = biological target: T2, Estrogen receptor (Homo sapiens, UniProt P03372); experiment: Induction of ERalpha degradation in human MCF7 cells assessed as decrease in ER-alpha level incubated for 18 to 24 hrs by Alexa fluor 488/Hoechst staining based immunofluorescence imaging analysis; assay type: cell-based
T2 sequence (P03372 whole entry): T1 sequence (whole entry)
How it was run: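 ER degradation in MCF-7 cells via cellular degradation assay; n ≥ 2, degradation also expressed as %Dmax relative to fulvestrant.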

[9] = biological target: T2, Estrogen receptor; experiment: Displacement of fluormone ES2 green reagent from human GST-tagged ERalpha LBD (282 to 595 residues) expressed in baculovirus infected insect cells incubated for 1 hrs by TR-FRET Lanthascreen assay
[10] = biological target: Cytochrome P450 2C9 (Homo sapiens, UniProt P11712); experiment: Inhibition of CYP2C9 in human liver microsomes; assay type: ADME; conditions: human, microsomes
How it was run: (§2)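 High-throughput human liver microsome panel of five CYP isoforms; inhibition reported as IC50.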

[11] = biological target: Cytochrome P450 2C19 (Homo sapiens, UniProt P33261); experiment: Inhibition of CYP2C19 in human liver microsomes; assay type: ADME; conditions: human, microsomes; how it was run: as §2
[12] = biological target: T3, Cytochrome P450 1A2 (Homo sapiens, UniProt P05177); experiment: Inhibition of CYP1A2 in human liver microsomes; assay type: ADME; conditions: human, microsomes; how it was run: as §2
T3 sequence (P05177 whole entry): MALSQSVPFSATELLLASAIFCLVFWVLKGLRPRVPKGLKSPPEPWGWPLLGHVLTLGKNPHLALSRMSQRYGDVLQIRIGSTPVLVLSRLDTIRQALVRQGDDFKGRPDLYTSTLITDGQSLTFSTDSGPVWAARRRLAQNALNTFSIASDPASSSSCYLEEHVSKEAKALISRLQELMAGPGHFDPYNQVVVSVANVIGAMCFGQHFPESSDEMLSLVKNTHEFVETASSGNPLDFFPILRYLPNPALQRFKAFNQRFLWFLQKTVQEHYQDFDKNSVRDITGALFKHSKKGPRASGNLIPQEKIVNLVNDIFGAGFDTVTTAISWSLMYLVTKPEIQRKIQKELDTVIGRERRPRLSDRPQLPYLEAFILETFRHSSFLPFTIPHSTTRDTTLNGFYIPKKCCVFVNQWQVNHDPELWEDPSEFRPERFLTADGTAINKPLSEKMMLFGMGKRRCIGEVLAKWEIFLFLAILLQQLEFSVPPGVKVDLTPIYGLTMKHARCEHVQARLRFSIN

[13] = Dissociation constant, dibasic pKa of compound in 0.1 M potassium chloride in presence of piperidine by UV-vis spectroscopy; assay type: physicochemical
[14] = Oral bioavailability in rat at 1 mg/kg; assay type: ADME, organism-based; conditions: in vivo
How it was run: (§3)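 Rat PK: single IV dose 0.5 mg/kg and oral dose 1 mg/kg, formulated in 5% DMSO:95% hydroxypropyl-β-cyclodextrin (30% w/v), dosed at 1 mL/kg IV and 4 mL/kg PO.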

[15] = Half-life in rat at 0.5 mg/kg, iv or 1 mg/kg, po; assay type: ADME, organism-based; conditions: in vivo; how it was run: as §3
[16] = Volume of distribution at steady state in rat at 0.5 mg/kg, iv or 1 mg/kg, po; assay type: ADME, organism-based; conditions: in vivo, read-out: Vdss
How it was run: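 Rat dosed IV at 0.5 mg/kg and PO at 1 mg/kg, both formulated in 5% DMSO:95% hydroxypropyl-β-cyclodextrin (30% w/v), at 1 mL/kg IV and 4 mL/kg PO. Vdss (L/kg) derived from the pharmacokinetic profile after dosing.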

[17] = Clearance in rat at 0.5 mg/kg, iv or 1 mg/kg, po; assay type: ADME, organism-based; conditions: in vivo; how it was run: as §3
[18] = biological target: Cytochrome P450 3A4 (Homo sapiens, UniProt P08684); experiment: Inhibition of CYP3A4 in human liver microsomes; assay type: ADME; how it was run: as §2
[19] = biological target: Cytochrome P450 2D6 (Homo sapiens, UniProt P10635); experiment: Inhibition of CYP2D6 in human liver microsomes; assay type: ADME; how it was run: as §2
[20] = Dissociation constant, dibasic pKa of compound in 0.1 M potassium chloride in presence of azetidine by UV-vis spectroscopy; assay type: physicochemical
[21] = Fraction unbound in dog plasma; assay type: ADME, cell-free, Canis lupus familiaris
[22] = Fraction unbound in mouse plasma; assay type: ADME, cell-free
[23] = Fraction unbound in rat plasma; assay type: ADME, cell-free
[24] = Solubility of compound in phosphate buffer at pH 7.4 incubated for 24 hrs at 25 degree C; assay type: physicochemical
How it was run: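 Aqueous phosphate buffer pH 7.4, compound added from DMSO stock, equilibrated 24 h at 25 °C.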

[25] = biological target: T1, Estrogen receptor (Homo sapiens); experiment: Induction of ERalpha degradation in human CAMA1 cells assessed as decrease in ER-alpha level at 0.1 uM by Western blot analysis relative to fulvestrant; assay type: cell-based; parameters: scale not given: the % may be the effect or the level left; conditions: CAMA-1
How it was run: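 Western blot for ERα in MCF-7 and CAMA-1 cells after treatment at 0.1 µM. ER level is expressed as % degradation relative to fulvestrant, from a single experiment (n = 1).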

[26] = biological target: T1, Estrogen receptor (Homo sapiens); experiment: Induction of ERalpha degradation in human MCF7 cells assessed as decrease in ER-alpha level at 0.1 uM by Western blot analysis relative to fulvestrant; assay type: cell-based; parameters: scale not given: the % may be the effect or the level left
[27] = biological target: Voltage-gated inwardly rectifying potassium channel KCNH2 (Homo sapiens, UniProt Q12809); experiment: Inhibition of human ERG by plate-based planar patch clamp technique
How it was run: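 hERG tail current inhibition recorded on a plate-based planar patch clamp system; IC50 reported.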

Voltage-gated inwardly rectifying potassium channel KCNH2, sequence (Q12809 whole entry): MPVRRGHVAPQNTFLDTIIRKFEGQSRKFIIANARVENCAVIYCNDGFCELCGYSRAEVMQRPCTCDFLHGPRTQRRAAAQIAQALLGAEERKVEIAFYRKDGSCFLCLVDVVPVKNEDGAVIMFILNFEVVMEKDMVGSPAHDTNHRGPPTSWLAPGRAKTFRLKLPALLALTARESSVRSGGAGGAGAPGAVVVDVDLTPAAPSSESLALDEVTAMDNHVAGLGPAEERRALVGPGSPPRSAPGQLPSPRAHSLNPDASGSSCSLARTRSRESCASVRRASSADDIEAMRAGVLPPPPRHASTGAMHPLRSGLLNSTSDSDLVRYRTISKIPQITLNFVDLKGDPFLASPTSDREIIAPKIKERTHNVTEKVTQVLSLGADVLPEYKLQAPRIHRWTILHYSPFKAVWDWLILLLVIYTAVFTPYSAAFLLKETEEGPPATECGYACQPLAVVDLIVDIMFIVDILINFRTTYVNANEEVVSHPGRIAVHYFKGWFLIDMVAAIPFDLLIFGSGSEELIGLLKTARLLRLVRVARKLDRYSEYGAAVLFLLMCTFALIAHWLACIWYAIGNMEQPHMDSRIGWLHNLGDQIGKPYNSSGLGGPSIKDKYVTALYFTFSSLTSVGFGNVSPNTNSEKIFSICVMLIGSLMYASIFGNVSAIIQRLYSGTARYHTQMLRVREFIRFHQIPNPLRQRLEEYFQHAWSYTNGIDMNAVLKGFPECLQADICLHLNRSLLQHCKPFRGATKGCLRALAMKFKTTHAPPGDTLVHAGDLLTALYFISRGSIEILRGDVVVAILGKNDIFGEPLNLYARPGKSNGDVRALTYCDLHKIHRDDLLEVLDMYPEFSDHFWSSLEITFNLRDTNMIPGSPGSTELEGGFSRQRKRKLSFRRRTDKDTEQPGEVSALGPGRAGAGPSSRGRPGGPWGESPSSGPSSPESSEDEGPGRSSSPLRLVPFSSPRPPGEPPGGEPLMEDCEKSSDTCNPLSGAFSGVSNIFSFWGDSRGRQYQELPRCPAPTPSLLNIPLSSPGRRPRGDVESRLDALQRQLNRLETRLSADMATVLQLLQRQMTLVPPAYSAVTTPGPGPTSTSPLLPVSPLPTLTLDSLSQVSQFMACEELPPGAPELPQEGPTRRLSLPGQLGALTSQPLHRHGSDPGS
Cytochrome P450 2D6, sequence (P10635 whole entry): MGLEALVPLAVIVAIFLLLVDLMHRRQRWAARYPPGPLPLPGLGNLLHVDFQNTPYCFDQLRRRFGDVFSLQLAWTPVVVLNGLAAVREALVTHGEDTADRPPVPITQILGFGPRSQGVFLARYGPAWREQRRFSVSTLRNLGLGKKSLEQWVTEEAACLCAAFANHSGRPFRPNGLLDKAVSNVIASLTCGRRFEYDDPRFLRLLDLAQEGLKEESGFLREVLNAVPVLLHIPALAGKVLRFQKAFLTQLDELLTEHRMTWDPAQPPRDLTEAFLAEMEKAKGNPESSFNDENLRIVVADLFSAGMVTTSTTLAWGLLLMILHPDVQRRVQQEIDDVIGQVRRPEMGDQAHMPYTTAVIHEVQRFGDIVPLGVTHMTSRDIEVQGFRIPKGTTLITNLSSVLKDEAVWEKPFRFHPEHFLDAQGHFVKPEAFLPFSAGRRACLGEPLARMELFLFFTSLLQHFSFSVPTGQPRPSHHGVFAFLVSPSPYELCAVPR
Cytochrome P450 2C19, sequence (P33261 whole entry): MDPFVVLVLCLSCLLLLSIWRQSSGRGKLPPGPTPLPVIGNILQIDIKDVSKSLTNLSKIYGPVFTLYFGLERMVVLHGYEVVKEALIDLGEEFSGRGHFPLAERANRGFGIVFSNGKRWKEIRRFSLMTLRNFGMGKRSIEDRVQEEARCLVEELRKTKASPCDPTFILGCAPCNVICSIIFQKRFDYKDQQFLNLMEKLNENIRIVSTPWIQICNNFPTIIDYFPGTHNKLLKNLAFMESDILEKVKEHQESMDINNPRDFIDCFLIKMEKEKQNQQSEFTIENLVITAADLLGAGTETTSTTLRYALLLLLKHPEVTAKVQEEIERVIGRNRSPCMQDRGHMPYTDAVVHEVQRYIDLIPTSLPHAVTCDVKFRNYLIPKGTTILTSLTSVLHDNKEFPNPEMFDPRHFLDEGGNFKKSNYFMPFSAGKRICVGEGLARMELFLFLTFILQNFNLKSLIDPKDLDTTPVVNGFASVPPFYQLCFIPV
Cytochrome P450 3A4, sequence (P08684 whole entry): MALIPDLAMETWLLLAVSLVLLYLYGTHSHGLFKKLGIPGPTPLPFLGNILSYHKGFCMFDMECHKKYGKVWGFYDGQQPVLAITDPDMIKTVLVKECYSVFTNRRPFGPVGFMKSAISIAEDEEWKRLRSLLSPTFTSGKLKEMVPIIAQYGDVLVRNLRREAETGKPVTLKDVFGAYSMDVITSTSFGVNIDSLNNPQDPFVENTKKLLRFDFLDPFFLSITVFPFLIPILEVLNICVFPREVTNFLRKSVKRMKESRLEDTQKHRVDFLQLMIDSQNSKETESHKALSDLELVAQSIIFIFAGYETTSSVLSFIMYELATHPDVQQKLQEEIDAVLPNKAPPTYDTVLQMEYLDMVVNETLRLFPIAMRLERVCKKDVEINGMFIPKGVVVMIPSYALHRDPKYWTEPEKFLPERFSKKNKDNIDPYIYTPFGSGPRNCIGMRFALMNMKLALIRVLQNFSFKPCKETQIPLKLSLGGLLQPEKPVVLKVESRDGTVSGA
Cytochrome P450 2C9, sequence (P11712 whole entry, canonical isoform): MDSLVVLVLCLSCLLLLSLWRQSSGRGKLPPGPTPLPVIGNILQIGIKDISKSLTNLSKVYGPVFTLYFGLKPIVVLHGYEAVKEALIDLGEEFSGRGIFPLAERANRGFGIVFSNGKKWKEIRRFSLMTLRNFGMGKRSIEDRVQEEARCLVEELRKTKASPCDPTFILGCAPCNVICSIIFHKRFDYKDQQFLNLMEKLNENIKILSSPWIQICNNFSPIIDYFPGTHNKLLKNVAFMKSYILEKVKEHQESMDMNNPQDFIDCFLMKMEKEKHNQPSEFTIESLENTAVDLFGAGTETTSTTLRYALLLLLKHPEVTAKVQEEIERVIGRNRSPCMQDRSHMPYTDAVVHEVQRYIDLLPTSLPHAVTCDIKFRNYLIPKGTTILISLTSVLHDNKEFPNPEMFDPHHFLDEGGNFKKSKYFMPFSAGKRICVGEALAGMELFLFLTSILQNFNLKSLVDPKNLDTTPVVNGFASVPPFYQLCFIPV

Row | Compound | hepatocyte CLint [3] | hepatocyte CLint [4] | fraction unbound [5] | logD [6] | Emax [7] | IC50 [8] | IC50 [9] | Activity [25] | Activity [26] | further results
1 | C[C@]12CC[C@@H]3c4ccc(O)cc4C[C@@H](CCCCCCCCC[S+]([O-])CCCC(F)(F)C(F)(F)F)[C@H]3[C@@H]1CC[C@@H]2O (stereo partly drawn) | – | – | – | – | – | – | – | – | – | Activity [1]: Active; Activity [2]: Active
2 | CC(C)CN1[C@H](c2c(F)cc(OCCN3CC(CF)C3)cc2F)c2ccc3[nH]ncc3c2C[C@H]1C | 9 µL/min/1e6 cells | 74 µL/min/1e6 cells | 0.004 | 4.6 | 99% | 0.2 nM | 0.794 nM | – | – | –
3 | COc1cc(NC2CN(CCCF)C2)ccc1[C@@H]1c2ccc3[nH]ncc3c2C[C@@H](C)N1CC1(F)CC1 | – | 7 µL/min/1e6 cells | 0.34 | – | 96% | 0.316 nM | 7.94 nM | 84% | 89% | inhibition (INH) [10]: Not Active; inhibition (INH) [11]: Not Active; inhibition (INH) [12]: Not Active; pKa [13]: 7.8; bioavailability [14]: 3%; half-life [15]: 11 h; Vd [16]: 71 L/kg; clearance [17]: 125 mL/min/kg; IC50 [18]: 11000 nM; IC50 [19]: 1200 nM; pKa [20]: 8.7; fraction unbound [21]: 0.22; fraction unbound [22]: 0.39; fraction unbound [23]: 0.51; solubility at 24 h [24]: > 900 µM
4 | C[C@@H]1Cc2c(ccc3[nH]ccc23)[C@@H](c2ccc(NC3CN(CCCF)C3)cn2)N1CC(F)(F)F | 3 µL/min/1e6 cells | 10 µL/min/1e6 cells | 0.073 | 3.2 | 98% | 0.158 nM | 3.16 nM | 85% | 98% | –
5 | C[C@@H]1Cc2c(ccc3[nH]ncc23)[C@@](C)(c2ccc(NC3CN(CCCF)C3)cn2)N1CC(F)F | – | 114 µL/min/1e6 cells | 0.1 | – | 96% | 1 nM | 10 nM | – | – | IC50 [27]: 13000 nM
6 | C[C@@H]1Cc2c(ccc3[nH]ncc23)[C@@H](c2c(F)cc(OCCN3CC(CF)C3)cc2F)N1CC(C)(C)F | 8 µL/min/1e6 cells | 88 µL/min/1e6 cells | 0.008 | 4.4 | – | 0.126 nM | 1 nM | 66% | 84% | –
7 | C[C@@H]1Cc2c(ccc3[nH]ncc23)[C@@H](c2ccc(N[C@H]3CCN(CCCF)C3)cn2)N1CC(F)(F)F | 5 µL/min/1e6 cells | 22 µL/min/1e6 cells | 0.18 | 3 | 99% | 0.126 nM | 2.51 nM | 104% | 95% | IC50 [27]: 13000 nM
8 | C[C@@H]1Cc2c(ccc3[nH]ncc23)[C@@H](c2ccc(OCCN3CC(CF)C3)cn2)N1CC(F)(F)F | 3 µL/min/1e6 cells | 45 µL/min/1e6 cells | 0.22 | 3 | 96% | 0.398 nM | 1.26 nM | 80% | 91% | –
9 | CC(C)CN1[C@H](c2ccc(OCCN3CC(CF)C3)cc2)c2ccc3[nH]ncc3c2C[C@H]1C | 8 µL/min/1e6 cells | 66 µL/min/1e6 cells | 0.11 | 3.4 | 99% | 0.158 nM | 2 nM | – | – | –
10 | CC(C)CN1[C@H](c2ccc(OCCN3CC(CF)C3)cn2)c2ccc3[nH]ncc3c2C[C@H]1C | 8 µL/min/1e6 cells | 41 µL/min/1e6 cells | 0.19 | 3.2 | 99% | 0.398 nM | 10 nM | – | – | –
11 | COc1cc(OCCN2CC(CF)C2)ccc1[C@@H]1c2ccc3[nH]ncc3c2C[C@@H](C)N1CC(C)(C)F | 12 µL/min/1e6 cells | 28 µL/min/1e6 cells | 0.065 | 3.6 | 95% | – | 3.16 nM | 74% | 69% | –
12 | C[C@@H]1Cc2c(ccc3[nH]ncc23)[C@@H](c2ccc(OCCN3CC(CF)C3)cn2)N1CC(F)F | 5 µL/min/1e6 cells | 36 µL/min/1e6 cells | 0.49 | – | 98% | 0.501 nM | 2.51 nM | 88% | 97% | –
